Laboratory results published in ChEMBL document CHEMBL5357066, “Development of Novel Membrane Disrupting Lipoguanidine Compounds Sensitizing Gram-Negative Bacteria to Antibiotics” (ACS Med Chem Lett, 2024).
Converted amounts (≈) assume the structure as drawn.

Legend:
Pseudomonas aeruginosa [1] = test: Synergistic antibacterial activity against Pseudomonas aeruginosa PAO1 assessed as rifampicin MIC at <=0.25 times MIC incubated for overnight by microbroth dilution checkerboard assay; type: functional
How it was run: (§1)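 Checkerboard microdilution in Tryptic Soy Broth, run like the MIC assay. Overnight TSB cultures were back-diluted to OD 0.01 and added 1:1 to the combined two-fold series of both agents, then incubated overnight at 37 °C. Growth/no-growth was called at <0.1 OD600. MICs alone were read on the same plates. FIC index came from the most synergistic well; three independent repeats, mean ± SD.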

Pseudomonas aeruginosa [2] = test: Synergistic antibacterial activity against Pseudomonas aeruginosa PAO1 assessed as fold change in rifampicin MIC at <=0.25 times MIC incubated for overnight by microbroth dilution checkerboard assay relative to rifampicin alone; type: functional; how it was run: as §1
Escherichia coli [3] = test: Antibacterial activity against Escherichia coli NCTC 12923 assessed as bacterial growth inhibition incubated for overnight by microbroth dilution method; type: functional
How it was run: (§2)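 Broth microdilution in Tryptic Soy Broth. DMSO stocks were diluted in TSB as 2-fold series. Overnight TSB cultures were back-diluted to OD 0.01 and mixed 1:1 with compound. Incubation was overnight at 37 °C. MIC was the lowest concentration without visible growth (<0.1 OD600). DMSO vehicle was checked at equivalent concentrations.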

Acinetobacter baumannii [4] = test: Antibacterial activity against Acinetobacter baumannii ATCC 17978 assessed as bacterial growth inhibition incubated for overnight by microbroth dilution method; type: functional; how it was run: as §2
Acinetobacter baumannii [5] = test: Synergistic antibacterial activity against Acinetobacter baumannii AYE assessed as rifampicin MIC at <=0.25 times MIC incubated for overnight by microbroth dilution checkerboard assay; type: functional
How it was run: (§3)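 Checkerboard microdilution under MIC conditions (TSB, overnight, 37 °C). Two-fold series of each agent were combined on one plate before bacteria were added, and single-agent MICs were measured on the same plate. FIC = sum of combination MIC/alone MIC for each agent, taken from the most synergistic well. Three independent repeats, mean ± SD. ≤0.5 was taken as strong synergy and 0.5–<1 as weak.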

Klebsiella pneumoniae [6] = test: Synergistic antibacterial activity against […] Klebsiella pneumoniae M6 assessed as rifampicin MIC at <=0.25 times MIC incubated for overnight by microbroth dilution checkerboard assay; type: functional
How it was run: (§4)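 Checkerboard run under the MIC conditions (TSB, overnight, 37 °C). Antibiotic and lipoguanidine 2-fold series were combined on one plate before bacteria were added. Growth/no-growth was scored as for the MIC (<0.1 OD600). Single-agent MICs were measured on the same plates. Three independent repeats were done.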

Klebsiella pneumoniae [7] = test: Synergistic antibacterial activity against Klebsiella pneumoniae NCTC 13368 assessed as rifampicin MIC at <=0.25 times MIC incubated for overnight by microbroth dilution checkerboard assay; type: functional; how it was run: as §3
Acinetobacter baumannii [8] = test: Antibacterial activity against Acinetobacter baumannii AYE assessed as bacterial growth inhibition incubated for overnight by microbroth dilution method; type: functional; how it was run: as §2
Acinetobacter baumannii [9] = test: Synergistic antibacterial activity against Acinetobacter baumannii ATCC 17978 assessed as rifampicin MIC at <=0.25 times MIC incubated for overnight by microbroth dilution checkerboard assay; type: functional; how it was run: as §3
Klebsiella pneumoniae [10] = test: Antibacterial activity against ESBL Klebsiella pneumoniae NCTC 13368 assessed as bacterial growth inhibition incubated for overnight by microbroth dilution method
Escherichia coli [11] = test: Synergistic antibacterial activity against Escherichia coli NCTC 12923 assessed as rifampicin MIC at <=0.25 times MIC incubated for overnight by microbroth dilution checkerboard assay; type: functional; how it was run: as §3
Klebsiella pneumoniae [12] = test: Synergistic antibacterial activity against Klebsiella pneumoniae NCTC 13368 assessed as fold change in rifampicin MIC at <=0.25 times MIC incubated for overnight by microbroth dilution checkerboard assay relative to rifampicin alone; type: functional; how it was run: as §4
Pseudomonas aeruginosa [13] = test: Synergistic antibacterial activity against Pseudomonas aeruginosa NCTC 13437 assessed as fold change in rifampicin MIC at <=0.25 times MIC incubated for overnight by microbroth dilution checkerboard assay relative to rifampicin alone; type: functional; how it was run: as §1
Acinetobacter baumannii [14] = test: Synergistic antibacterial activity against Acinetobacter baumannii ATCC 17978 assessed as fold change in rifampicin MIC at <=0.25 times MIC incubated for overnight by microbroth dilution checkerboard assay relative to rifampicin alone; type: functional; how it was run: as §3
Pseudomonas aeruginosa [15] = test: Synergistic antibacterial activity against Pseudomonas aeruginosa NCTC 13437 assessed as rifampicin MIC at <=0.25 times MIC incubated for overnight by microbroth dilution checkerboard assay; type: functional; how it was run: as §1
Acinetobacter baumannii [16] = test: Synergistic antibacterial activity against Acinetobacter baumannii AYE assessed as fold change in rifampicin MIC at <=0.25 times MIC incubated for overnight by microbroth dilution checkerboard assay relative to rifampicin alone; type: functional; how it was run: as §3
Escherichia coli [17] = test: Synergistic antibacterial activity against Escherichia coli NCTC 12923 assessed as fold change in rifampicin MIC at <=0.25 times MIC incubated for overnight by microbroth dilution checkerboard assay relative to rifampicin alone; type: functional; how it was run: as §3
Enterococcus faecium = test: Antibacterial activity against vancomycin resistant Enterococcus faecium NCTC 12204 assessed as bacterial growth inhibition incubated for overnight by microbroth dilution method; type: functional
How it was run: (§5)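 Microbroth dilution in Tryptic Soy Broth. DMSO stocks were diluted in TSB as 2-fold series. Overnight TSB cultures were back-diluted to OD 0.01 and mixed 1:1 with compound. Incubation was overnight at 37 °C. MIC is the lowest concentration with no visible growth (<0.1 OD600). DMSO at equivalent concentrations was checked.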

Enterococcus faecalis [18] = test: Antibacterial activity against vancomycin sensitive Enterococcus faecalis NCTC 775 assessed as bacterial growth inhibition incubated for overnight by microbroth dilution method
Staphylococcus aureus [19] = test: Antibacterial activity against methicillin resistant Staphylococcus aureus NCTC 13616 assessed as bacterial growth inhibition incubated for overnight by microbroth dilution method; type: functional; how it was run: as §5
Pseudomonas aeruginosa [20] = test: Antibacterial activity against Pseudomonas aeruginosa PAO1 assessed as bacterial growth inhibition incubated for overnight by microbroth dilution method; type: functional; how it was run: as §2
Enterococcus faecalis [21] = test: Antibacterial activity against vancomycin resistant Enterococcus faecalis NCTC 12201 assessed as bacterial growth inhibition incubated for overnight by microbroth dilution method; type: functional; how it was run: as §5
Pseudomonas aeruginosa [22] = test: Antibacterial activity against Pseudomonas aeruginosa NCTC 13437 assessed as bacterial growth inhibition incubated for overnight by microbroth dilution method; type: functional; how it was run: as §2
Staphylococcus aureus [23] = test: Antibacterial activity against methicillin resistant Staphylococcus aureus USA 300 assessed as bacterial growth inhibition incubated for overnight by microbroth dilution method; type: functional; how it was run: as §5
Klebsiella pneumoniae [24] = test: Antibacterial activity against Klebsiella pneumoniae M6 assessed as bacterial growth inhibition incubated for overnight by microbroth dilution method
Staphylococcus aureus [25] = test: Antibacterial activity against methicillin sensitive Staphylococcus aureus 1199B assessed as bacterial growth inhibition incubated for overnight by microbroth dilution method; type: functional; how it was run: as §5
Staphylococcus aureus [26] = test: Antibacterial activity against methicillin sensitive Staphylococcus aureus ATCC 9144 assessed as bacterial growth inhibition incubated for overnight by microbroth dilution method; type: functional; how it was run: as §5

SMILES	MIC (Pseudomonas aeruginosa [1]) [µg/mL]	fold change (FC) (Pseudomonas aeruginosa [2])	MIC (Escherichia coli [3]) [µg/mL]	MIC (Acinetobacter baumannii [4]) [µg/mL]	MIC (Acinetobacter baumannii [5]) [µg/mL]	MIC (Klebsiella pneumoniae [6]) [µg/mL]	MIC (Klebsiella pneumoniae [7]) [µg/mL]	MIC (Acinetobacter baumannii [8]) [µg/mL]	MIC (Acinetobacter baumannii [9]) [µg/mL]	MIC (Klebsiella pneumoniae [10]) [µg/mL]	MIC (Escherichia coli [11]) [µg/mL]	fold change (FC) (Klebsiella pneumoniae [12])	fold change (FC) (Pseudomonas aeruginosa [13])	fold change (FC) (Acinetobacter baumannii [14])	MIC (Pseudomonas aeruginosa [15]) [µg/mL]	fold change (FC) (Acinetobacter baumannii [16])	fold change (FC) (Escherichia coli [17])	MIC (Pseudomonas aeruginosa [20]) [µg/mL]	MIC (Pseudomonas aeruginosa [22]) [µg/mL]	MIC (Klebsiella pneumoniae [24]) [µg/mL]	other results
CCCCCCCCCCNC(=N)NCCCC	16	0	16 (≈ 62.6 µM)	16 (≈ 62.6 µM)	≤ 0.125	≤ 0.125	≤ 0.125	16 (≈ 62.6 µM)	≤ 0.125	16 (≈ 62.6 µM)	≤ 0.125	>=4	0	>=4	16	>=4	>=4	–	–	–	–
CCCCCCCC/C=C\CCCCCCCCNC(=N)NCCCCCCCCN	–	–	16 (≈ 36.6 µM)	8 (≈ 18.3 µM)	–	–	–	32 (≈ 73.3 µM)	–	32 (≈ 73.3 µM)	–	–	–	–	–	–	–	> 128	> 128	> 128	MIC (Enterococcus faecium): 4 µg/mL (≈ 9.16 µM); MIC (Enterococcus faecalis [18]): 4 µg/mL (≈ 9.16 µM); MIC (Staphylococcus aureus [19]): 4 µg/mL (≈ 9.16 µM); MIC (Enterococcus faecalis [21]): 2 µg/mL (≈ 4.58 µM); MIC (Staphylococcus aureus [23]): 2 µg/mL (≈ 4.58 µM); MIC (Staphylococcus aureus [25]): 4 µg/mL (≈ 9.16 µM); MIC (Staphylococcus aureus [26]): 4 µg/mL (≈ 9.16 µM)
CO[C@@H]1[C@@H](OC(N)=O)[C@@H](O)[C@H](Oc2ccc3c(O)c(NC(=O)c4ccc(O)c(CC=C(C)C)c4)c(=O)oc3c2C)OC1(C)C [NOVOBIOCIN]	–	–	> 128	8 (≈ 13.1 µM)	–	–	–	8 (≈ 13.1 µM)	–	> 128	–	–	–	–	–	–	–	> 128	> 128	> 128	–
CCCCCCCCCCNC(=N)NCCCC(=O)O	32	0	–	–	8	32	32	–	2	–	32	0	0	0	32	0	0	–	–	–	–
CCCCCCCC/C=C\CCCCCCCC(=O)NCCCCN	64	0	–	–	16	64	32	–	4	–	32	0	0	0	64	0	0	–	–	–	–
CCCCCCCCCCNC(=N)NCCCCN(C)C	0.5	>=4	–	–	≤ 0.125	≤ 0.125	1	–	≤ 0.125	–	≤ 0.125	>=4	>=4	>=4	0.5	>=4	>=4	–	–	–	–
CCCCCCCC/C=C\CCCCCCCCNC(=N)NCCCCCCCCNC(=N)NCCCCCCCC/C=C\CCCCCCCC	–	–	128 (≈ 176 µM)	128 (≈ 176 µM)	–	–	–	> 128	–	> 128	–	–	–	–	–	–	–	> 128	> 128	> 128	MIC (Enterococcus faecium): 32 µg/mL (≈ 43.9 µM); MIC (Enterococcus faecalis [18]): 64 µg/mL (≈ 87.8 µM); MIC (Staphylococcus aureus [19]): > 64 µg/mL; MIC (Enterococcus faecalis [21]): > 64 µg/mL; MIC (Staphylococcus aureus [23]): 64 µg/mL (≈ 87.8 µM); MIC (Staphylococcus aureus [25]): 32 µg/mL (≈ 43.9 µM); MIC (Staphylococcus aureus [26]): 64 µg/mL (≈ 87.8 µM)
CCCCCCCCCCCCCCCCCCNC(=O)NCCCCN	16	0	–	–	0.5	16	32	–	2	–	16	0	0	0	16	0	0	–	–	–	–
CCCCCCCCCCNC(=N)NCCCCCCCCCC	64	0	64 (≈ 188 µM)	32 (≈ 94.2 µM)	≤ 0.125	32	64	16 (≈ 47.1 µM)	≤ 0.125	16 (≈ 47.1 µM)	8	0	0	>=4	64	>=4	0	–	–	–	–
CCCCCCCC/C=C\CCCCCCCCNC(=N)NCCN(CCN)CCN	–	–	8 (≈ 18.2 µM)	64 (≈ 146 µM)	–	–	–	128 (≈ 292 µM)	–	> 128	–	–	–	–	–	–	–	64 (≈ 146 µM)	32 (≈ 72.9 µM)	> 128	MIC (Enterococcus faecium): 4 µg/mL (≈ 9.12 µM); MIC (Enterococcus faecalis [18]): 4 µg/mL (≈ 9.12 µM); MIC (Staphylococcus aureus [19]): 4 µg/mL (≈ 9.12 µM); MIC (Enterococcus faecalis [21]): 4 µg/mL (≈ 9.12 µM); MIC (Staphylococcus aureus [23]): 4 µg/mL (≈ 9.12 µM); MIC (Staphylococcus aureus [25]): 4 µg/mL (≈ 9.12 µM); MIC (Staphylococcus aureus [26]): 8 µg/mL (≈ 18.2 µM)
CCCCCCCCCCNC(=N)NCCCCN1CCCC1	0.5	>=4	–	–	≤ 0.125	≤ 0.125	0.5	–	≤ 0.125	–	≤ 0.125	>=4	>=4	>=4	2	>=4	>=4	–	–	–	–
CO[C@H]1/C=C/O[C@@]2(C)Oc3c(C)c(O)c4c(O)c(c(/C=N/N5CCN(C)CC5)c(O)c4c3C2=O)NC(=O)/C(C)=C\C=C\[C@H](C)[C@H](O)[C@@H](C)[C@@H](O)[C@@H](C)[C@H](OC(C)=O)[C@@H]1C [RIFAMPIN]	–	–	16 (≈ 19.4 µM)	4 (≈ 4.86 µM)	–	–	–	16 (≈ 19.4 µM)	–	32 (≈ 38.9 µM)	–	–	–	–	–	–	–	32 (≈ 38.9 µM)	32 (≈ 38.9 µM)	32 (≈ 38.9 µM)	–
CCCCCCCCCCCC(=O)NCCCC	32	0	–	–	16	32	32	–	4	–	32	0	0	0	32	0	0	–	–	–	–
CCCCCCCC/C=C\CCCCCCCCNC(=N)NCCCCCCCCCC	64	0	–	–	32	64	128	–	8	–	32	0	0	0	64	0	0	–	–	–	–
CCCCCCCCCCCC(=O)NCCCCN	64	0	–	–	32	32	128	–	4	–	32	0	0	0	32	0	0	–	–	–	–
